Data set [1] is described as follows: Bioavailability in dog. Type of data set: ADME, organism-based, Canis lupus familiaris. Conditions: in vivo.
The target of data set [2] is T1, Substance-P receptor (Homo sapiens, UniProt P25103). In words: In vitro inhibition of binding of [125I]Bolton-Hunter SP to Tachykinin receptor 1 in human IM-9 cell line. Type of data set: cell-based.
For data set [3], the species on record is Canis familiaris. In words: In vitro microsome stability tested in dog liver expressed as percent remaining […]. It is filed as functional. To be noted: Canis lupus familiaris.
The target in data set [4] is T1, Substance-P receptor. Nature of the data set: In vitro inhibition of binding of [125I]Bolton-Hunter SP to Tachykinin receptor 1 in human IM-9 cell line at a concentration of 10 nM. Type of data set: cell-based. The method in brief:
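Single-point screen at 10 nM test compound, run in triplicate, measuring displacement of [125I]Bolton-Hunter SP binding on human IM-9 cells expressing NK-1 receptors.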

T1 sequence (P25103 whole entry): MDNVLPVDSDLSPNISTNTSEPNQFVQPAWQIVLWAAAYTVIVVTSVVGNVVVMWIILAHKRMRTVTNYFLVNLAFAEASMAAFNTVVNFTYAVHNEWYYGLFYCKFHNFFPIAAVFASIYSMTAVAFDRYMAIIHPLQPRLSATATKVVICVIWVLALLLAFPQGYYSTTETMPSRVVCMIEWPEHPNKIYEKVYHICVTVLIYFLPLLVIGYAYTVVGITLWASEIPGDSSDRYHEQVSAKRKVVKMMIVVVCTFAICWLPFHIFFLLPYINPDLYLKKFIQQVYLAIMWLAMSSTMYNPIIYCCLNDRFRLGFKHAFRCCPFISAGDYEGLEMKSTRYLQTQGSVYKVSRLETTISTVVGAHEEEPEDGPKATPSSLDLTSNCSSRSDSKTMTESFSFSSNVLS

`COc1ccccc1CN(C[C@@H](Cc1c[nH]c2ccccc12)NC(=O)COc1ccc(CO)cc1)C(C)=O`: in data set [1], the bioavailability is 17%. This compound yielded a 50% inhibitory concentration (IC50) in data set [2] of 0.43 nM. In addition, the Remaining in data set [3] is 28%.
`COc1ccccc1CN(CC(Cc1c[nH]c2ccccc12)NC(=O)COc1ccccc1OC)C(C)=O` (configuration not stated): the inhibition in data set [4] was 42%. This compound showed an IC50 in data set [2] of 24 nM.
For `COc1ccccc1CN(C[C@@H](Cc1c[nH]c2ccccc12)NC(=O)CCC(=O)c1ccccc1)C(C)=O`, in that order: 20% and 34 nM.
For `COc1ccccc1CN(CC(Cc1c[nH]c2ccccc12)NC(=O)Cc1ccc(O)cc1)C(C)=O` (configuration not stated), the inhibition in data set [4] came to 25%.
Consider `COc1ccccc1CN(CC(Cc1c[nH]c2ccccc12)NC(=O)COc1ccc(O)cc1)C(C)=O` (configuration not stated), for which the inhibition in data set [4] worked out at 59%. Moreover, in data set [2], the IC50 worked out at 3.2 nM.
`COc1ccccc1CN(CC(Cc1c[nH]c2ccccc12)NC(=O)Cc1ccccc1)C(C)=O` (configuration not stated): in data set [4], the inhibition worked out at 18%.
For the compound `COc1ccccc1CN(CC(Cc1c[nH]c2ccccc12)NC(=O)c1ccccc1)C(C)=O` (configuration not stated), the inhibition in data set [4] is 0%.
`COc1ccccc1CN(CC(Cc1c[nH]c2ccccc12)NC(=O)COc1ccc(Cl)cc1)C(C)=O` (configuration not stated): the inhibition in data set [4] was found to be 19%.
The compound `COc1ccccc1CN(C[C@@H](Cc1c[nH]c2ccccc12)NC(=O)COc1ccc(-n2ccnc2)cc1)C(C)=O` registered a bioavailability in data set [1] of 14%. Besides, the IC50 in data set [2] came to 0.48 nM. The same compound showed a Remaining in data set [3] of 87%.
Compound `COc1ccccc1CN(CC(Cc1c[nH]c2ccccc12)NC(=O)CCc1ccccc1)C(C)=O` (configuration not stated) yielded an inhibition in data set [4] of 20%.
Still for that read-out and setting: to `CCOCC(=O)NC(Cc1c[nH]c2ccccc12)CN(Cc1ccccc1OC)C(C)=O` (configuration not stated) belongs 4%; to `COc1ccccc1CC(=O)NC(Cc1c[nH]c2ccccc12)CN(Cc1ccccc1OC)C(C)=O` (configuration not stated), 23%.
Turning to `COc1ccccc1CN(CC(Cc1c[nH]c2ccccc12)NC(=O)COc1ccc(CO)cc1)C(C)=O` (configuration not stated), the inhibition in data set [4] amounted to 87%. For the same compound, the IC50 in data set [2] was 0.82 nM.
With `COc1ccccc1CN(CC(Cc1c[nH]c2ccccc12)NC(=O)c1ccccc1Cl)C(C)=O` (configuration not stated), the inhibition in data set [4] was 0%.
With `COc1ccc(C(=O)NC(Cc2c[nH]c3ccccc23)CN(Cc2ccccc2OC)C(C)=O)cc1` (configuration not stated), in data set [4], the inhibition stood at 13%.
As to `COc1cccc(CC(=O)NC(Cc2c[nH]c3ccccc23)CN(Cc2ccccc2OC)C(C)=O)c1` (configuration not stated), the inhibition in data set [4] worked out at 22%.
`CC(=O)N(Cc1ccccc1Cl)C[C@@H](Cc1c[nH]c2ccccc12)NC(=O)COc1ccc(-n2ccnc2)cc1` displayed a bioavailability in data set [1] of 36%. Also, the Remaining in data set [3] was 96%.
For the compound `COc1ccccc1CN(CC(Cc1c[nH]c2ccccc12)NC(=O)CCC(=O)c1ccc(Cl)cc1)C(C)=O` (configuration not stated), the inhibition in data set [4] is 49%.
Same read-out and setting: the figure for `COc1ccccc1CN(CC(Cc1c[nH]c2ccccc12)NC(=O)Cc1ccccc1Cl)C(C)=O` (configuration not stated) is 30%.
On to `COc1ccccc1CN(CC(Cc1c[nH]c2ccccc12)NC(=O)COc1ccc(C(C)=O)cc1)C(C)=O` (configuration not stated), for which the inhibition in data set [4] amounted to 68%. In data set [2], the IC50 worked out at 3.5 nM.
For `COc1ccccc1CN(CC(Cc1c[nH]c2ccccc12)NC(=O)Cc1ccc2c(c1)OCCO2)C(C)=O` (configuration not stated), in that order: 46% and 8.3 nM.
`COc1ccccc1CN(C[C@@H](Cc1c[nH]c2ccccc12)NC(=O)COc1ccc(-c2csnn2)cc1)C(C)=O` returned a bioavailability in data set [1] of 47%. The compound also had an IC50 in data set [2] of 0.98 nM. This compound also came in with a Remaining in data set [3] of 67%.
Consider `COc1ccccc1CN(CC(Cc1c[nH]c2ccccc12)NC(=O)CSc1ccccn1)C(C)=O` (configuration not stated), for which the inhibition in data set [4] stood at 41%. Besides, the IC50 in data set [2] was 10.8 nM.
For `COc1ccc(OCC(=O)NC(Cc2c[nH]c3ccccc23)CN(Cc2ccccc2OC)C(C)=O)cc1` (configuration not stated), in that order: 52% and 10.2 nM.
For `COc1ccc(C(=O)CCC(=O)NC(Cc2c[nH]c3ccccc23)CN(Cc2ccccc2OC)C(C)=O)cc1` (configuration not stated), in that order: 63% and 3.3 nM.
Compound `COc1cccc(OCC(=O)NC(Cc2c[nH]c3ccccc23)CN(Cc2ccccc2OC)C(C)=O)c1` (configuration not stated) showed an inhibition in data set [4] of 3%.
`COc1ccccc1CN(CC(Cc1c[nH]c2ccccc12)NC(=O)CCC(=O)c1ccc(F)cc1)C(C)=O` (configuration not stated) came in with an inhibition in data set [4] of 66%. Besides, in data set [2], the IC50 was 6 nM.
For the compound `COc1ccccc1CN(C[C@@H](Cc1c[nH]c2ccccc12)NC(=O)CN1CCC(N2CCCCC2)CC1)C(C)=O` [LANEPITANT], the bioavailability in data set [1] came to 9%.
In data set [4], `COc1ccc(CC(=O)NC(Cc2c[nH]c3ccccc23)CN(Cc2ccccc2OC)C(C)=O)cc1` (configuration not stated) yielded an inhibition of 81%. Also, the IC50 in data set [2] came to 9.7 nM.

Usually bioavailability stands for dose-corrected exposure relative to a reference, in per cent. A lower bioavailability goes with poor availability. What is called IC50 is the concentration that gives 50% inhibition. High values mean lower potency, low ones higher potency. Usually inhibition stands for the relative decrease from the control value, in per cent. Higher therefore signals a strong effect.
